Laboratory results as given in ChEMBL document CHEMBL4304784, “Discovery of new potent dual sigma receptor/GluN2b ligands with antioxidant property as neuroprotective agents” (Eur J Med Chem, 2019).
pKi: −log10 of the molar value. Converted amounts (≈) assume the structure as drawn.

Key:
[1] = Cytotoxicity against human SH-SY5Y cells assessed as decrease in cell viability incubated for 48 hrs by MTT assay; assay type: cell-based; conditions: read-out: LD50
Outline: (§1)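 Cells kept in DMEM Glutamax with 10% FBS and antibiotic/antimycotic at 37 °C, 5% CO2. Seeded 24 h before dosing (SH-SY5Y at 2x10^3 cells/well). Compounds in DMSO serially diluted in medium, final DMSO 1.0%, exposure 48 h. MTT added for 4 h at 37 °C, read A595 minus A655. LD50 from linear regression of dose-log response curves; triplicates, three experiments, mean ± SEM.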

[2] = Cytotoxicity against human HeLa cells assessed as cell viability at 25 uM incubated for 48 hrs by MTT assay relative to control; assay type: cell-based; conditions: read-out: Activity
Outline: (§2)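 Cells kept in DMEM Glutamax with 10% FBS and antibiotic/antimycotic at 37 °C, 5% CO2. Plated at 2x10^3 cells/well 24 h before dosing. Compounds taken from DMSO and diluted in medium, final DMSO ≤1.0%. Exposure 48 h, then MTT added for 4 h at 37 °C. Read as A595 minus A655. Triplicates, at least three independent experiments, mean ± SEM.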

[3] = Selectivity ratio of Ki for sigma1 receptor in guinea pig brain membranes to Ki for sigma2 receptor in rat liver membranes; assay type: cell membranes
[4] = Selectivity ratio of Ki for sigma2 receptor in rat liver membranes to Ki for GluN1a/GluN2B (unknown origin) expressed in mouse L(tk-) cell membranes; assay type: cell-based
[5] = target: T1, Sigma intracellular receptor 2 (Rattus norvegicus, UniProt Q5U3Y7); assay: Displacement of [3H]-di-o-tolylguanidine from sigma2 receptor in rat liver membranes in the presence of sigma1 receptor ligand (+)-pentazocine incubated for 120 mins by scintillation counting method; assay type: cell membranes
T1 sequence (Q5U3Y7 whole entry): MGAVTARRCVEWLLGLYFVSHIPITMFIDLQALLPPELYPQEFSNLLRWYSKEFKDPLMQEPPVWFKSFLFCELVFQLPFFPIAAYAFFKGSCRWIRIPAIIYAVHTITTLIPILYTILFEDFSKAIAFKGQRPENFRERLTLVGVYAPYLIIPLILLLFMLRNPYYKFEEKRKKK
Outline: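 Rat liver membranes (about 100 µg protein) with 3 nM [3H]di-o-tolylguanidine in 50 mM TRIS pH 8.0 containing 500 nM (+)-pentazocine, at rt. Non-specific binding defined with 10 µM unlabeled DTG. Concentrations 10^-5 to 10^-10 M, in duplicate. 120 min, filtration, scintillation counting. Three independent experiments, mean ± SEM.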

[6] = Cytotoxicity against human HeLa cells assessed as cell viability at 100 uM incubated for 48 hrs by MTT assay relative to control; assay type: cell-based; conditions: read-out: Activity; outline: as §2
[7] = Cytotoxicity against human SH-SY5Y cells assessed as cell viability at 100 uM incubated for 48 hrs by MTT assay (reference value: 100 +/- 12.00%); assay type: cell-based; conditions: read-out: Activity; outline: as §2
[8] = target: Sigma non-opioid intracellular receptor 1 (Cavia porcellus, UniProt Q60492); assay: Displacement of [3H]-(+)-pentazocine from sigma1 receptor in guinea pig brain cortex membranes incubated for 120 mins by solid scintillation counting method; assay type: cell membranes
Sigma non-opioid intracellular receptor 1, sequence (Q60492 whole entry): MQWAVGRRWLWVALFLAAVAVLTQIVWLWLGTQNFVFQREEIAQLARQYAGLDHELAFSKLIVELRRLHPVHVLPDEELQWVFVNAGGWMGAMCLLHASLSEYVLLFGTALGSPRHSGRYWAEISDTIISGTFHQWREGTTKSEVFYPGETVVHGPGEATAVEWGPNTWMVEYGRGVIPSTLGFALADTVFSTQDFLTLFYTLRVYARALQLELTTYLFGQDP
Outline: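 Guinea pig brain cortex membranes (about 100 µg protein) with 2 nM [3H]-(+)-pentazocine in 50 mM TRIS pH 7.4 at 37 °C. Non-specific binding defined with 10 µM unlabeled (+)-pentazocine. Six concentrations, 10^-5 to 10^-10 M, in duplicate. 120 min with shaking, filtration, solid scintillator counting.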

[9] = Cytotoxicity against human SH-SY5Y cells assessed as cell viability at 10 uM incubated for 48 hrs by MTT assay (reference value: 100 +/- 12.00%); assay type: cell-based; conditions: read-out: Activity; outline: as §2
[10] = Cytotoxicity against human SH-SY5Y cells assessed as cell viability at 50 uM incubated for 48 hrs by MTT assay (reference value: 100 +/- 12.00%); assay type: cell-based; conditions: read-out: Activity; outline: as §2
[11] = Antioxidant activity assessed as ABTS radical scavenging activity incubated for 40 mins; assay type: functional
Outline: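 Test compound at 0.05, 0.1, 0.2 and 0.4 mg/mL (200 µL) added to 1.8 mL ethanolic ABTS 7mM. Incubated 40 min at room temperature, absorbance read at 735 nm against ABTS solution. Percent inhibition computed from absorbances and used to derive IC50. Triplicate, mean ± SEM; ascorbic acid as reference.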

[12] = Cytotoxicity against human Hep3B cells assessed as cell viability at 25 uM incubated for 48 hrs by MTT assay relative to control; assay type: cell-based, Hep 3B2; conditions: read-out: Activity; outline: as §2
[13] = Cytotoxicity against human SH-SY5Y cells assessed as cell viability at 25 uM incubated for 48 hrs by MTT assay (reference value: 100 +/- 12.00%); assay type: cell-based; conditions: read-out: Activity; outline: as §2
[14] = Antioxidant activity assessed as H2O2 radical scavenging activity; assay type: functional
Outline: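 Compounds at 0.05, 0.1, 0.2 and 0.4 mg/mL in phosphate buffer pH 7.4. 0.353 mL of 4 mM H2O2 in phosphate buffer added to 2.0 mL of each solution, absorbance read at 239 nm. Percent inhibition calculated from absorbances relative to control. Triplicate, mean ± SEM.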

[15] = Cytotoxicity against human Hep3B cells assessed as cell viability at 100 uM incubated for 48 hrs by MTT assay relative to control; assay type: cell-based, Hep 3B2; conditions: read-out: Activity; outline: as §2
[16] = Cytotoxicity against human Hep3B cells assessed as cell viability at 10 uM incubated for 48 hrs by MTT assay relative to control; assay type: cell-based, Hep 3B2; conditions: read-out: Activity; outline: as §2
[17] = Cytotoxicity against human Hep3B cells assessed as decrease in cell viability incubated for 48 hrs by MTT assay; assay type: cell-based, Hep 3B2; conditions: read-out: LD50; outline: as §1
[18] = target: T2, Glutamate NMDA receptor; GRIN1/GRIN2B (Homo sapiens, UniProt Q05586+Q13224); assay: Potency index, ratio of ifenprodil Ki to test compound Ki for displacement of [3H]ifenprodil from GluN1a/GluN2B (unknown origin) expressed in mouse L(tk-) cell membranes
[19] = Cytotoxicity against human Hep3B cells assessed as cell viability at 50 uM incubated for 48 hrs by MTT assay relative to control; assay type: cell-based, Hep 3B2; conditions: read-out: Activity; outline: as §2
SH-SY5Y = assay: Neuroprotective activity against H2O2-induced toxicity in human SH-SY5Y cells assessed as cell viability at 25 uM pretreated for 48 hrs followed by H2O2 challenge and measured after 4 hrs by MTT assay (reference value: 18 +/- 2.64%); assay type: functional; conditions: read-out: Activity
[20] = Cytotoxicity against human HeLa cells assessed as decrease in cell viability incubated for 48 hrs by MTT assay; assay type: cell-based; conditions: read-out: LD50; outline: as §1
[21] = target: T2, Glutamate NMDA receptor; GRIN1/GRIN2B; assay: Displacement of [3H]ifenprodil from GluN1a/GluN2B (unknown origin) expressed in mouse L(tk-) cell membranes after 120 mins by solid scintillation counting method
Outline: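 Membranes (about 20 μg protein) from mouse L(tk-) cells stably carrying GluN1a/GluN2B, induced with 4 μM dexamethasone and 4 μM ketamine for 24 h. Incubated with 5 nM [3H]ifenprodil in 5 mM TRIS/1 mM EDTA pH 7.5 at 37 °C, 120 min. Non-specific binding defined with 10 μM ifenprodil.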

[22] = Cytotoxicity against human HeLa cells assessed as cell viability at 10 uM incubated for 48 hrs by MTT assay relative to control; assay type: cell-based; conditions: read-out: Activity; outline: as §2
[23] = Cytotoxicity against human HeLa cells assessed as cell viability at 50 uM incubated for 48 hrs by MTT assay relative to control; assay type: cell-based; conditions: read-out: Activity; outline: as §2

Compound	CC50 at 48 h [1] [µM]	viability at 48 h, 25 µM [2] [%]	Ratio Ki [3]	Ratio Ki [4]	pKi [5]	viability at 48 h, 100 µM [6] [%]	viability at 48 h, 100 µM [7] [%]	pKi [8]	viability at 48 h, 10 µM [9] [%]	viability at 48 h, 50 µM [10] [%]	IC50 [11] [mg/L]	viability at 48 h, 25 µM [12] [%]	viability at 48 h, 25 µM [13] [%]	IC50 [14] [mg/L]	viability at 48 h, 100 µM [15] [%]	viability at 48 h, 10 µM [16] [%]	CC50 at 48 h [17] [µM]	viability at 48 h, 50 µM [19] [%]	viability at 25 µM (SH-SY5Y) [%]	CC50 at 48 h [20] [µM]	other results
O=C1CCc2ccccc2N1CCCCN1CCN(C2CCCCC2)CC1	493	75	14	0.75	8.82	94	99	7.68	91	86	35.79 (≈ 96.8 µM)	70	81 to 111	38.29 (≈ 104 µM)	52	106	81	48	105	265	Ratio Ki [18]: 5; pKi [21]: 8.70; viability at 48 h, 10 µM [22]: 83%; viability at 48 h, 50 µM [23]: 79%
Cc1ccc(CN(C)CCCCn2nc(-c3ccccc3)oc2=O)c(C)c1	77	74	0.95	0.8	7.68	22	28	7.70	121	75	25.47 (≈ 69.7 µM)	83	85 to 96	31.44 (≈ 86 µM)	25	100	70	70	100	69	pKi [21]: 7.59; viability at 48 h, 10 µM [22]: 86%; viability at 48 h, 50 µM [23]: 80%
O=c1oc(-c2ccccc2)nn1CCCCN1CCC2(CC1)OCc1ccccc12	53	80	1.2	2	7.80	5	1	7.72	120	50	17.96 (≈ 44.3 µM)	90	96 to 104	21.19 (≈ 52.3 µM)	4	87	51	42	101	55	pKi [21]: 8.09; viability at 48 h, 10 µM [22]: 99%; viability at 48 h, 50 µM [23]: 60%
